Series [1] concerns MCF7. Put plainly: Cytotoxicity against human MCF7 cells assessed as growth inhibition after 24 hrs by MTT assay. Type of series: functional, cell-based. In a few lines: (§1)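 Seeded 0.8 × 10^4 cells/well, cultured 24 h, then exposed to 0, 10, 20, 40 or 80 μM for 24 h (DMSO <0.05%) in RPMI 1640 or MEM with 10% FBS. Adherent lines rinsed with PBS, given MTT 2 h at 37 °C. Suspension lines (U937, HL60) given MTT 2 h, then centrifuged. Formazan dissolved in DMSO, A492 read. Inhibition % = (control − sample)/(control − blank) × 100.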
(In general: Tetrazolium assays rely on reduction of a dye to a coloured formazan, in cell work by metabolically active cells.)

Series [2] has as its system HT-1080. Put plainly: Induction of autophagy in human HT1080 cells assessed as increase in autophagolysosomes at 10 uM after 24 hrs by MDC staining-based fluorescence microscopic analysis (reference value: 2.65 +/- 0.12%). Type of series: functional. In a few lines: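 HT1080 cells at 2 × 10^4 per well, cultured 24 h, then given 10 μM for 24 h. Stained with 0.05 mM MDC at 37 °C for 1 h. Autophagolysosomes viewed by fluorescence microscopy at 200×.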

For series [3], the system named is HT-1080. Put plainly: Induction of autophagy in human HT1080 cells assessed as upregulation of beclin 1 at 10 uM pretreated with rapamycin for 1 hr prior to compound addition measured after 24 hrs by Western blotting analysis. It is filed as functional, cell-based. A digest of the protocol: (§2)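 HT1080 cells pretreated 1 h with 1 mM 3MA or 1 nM rapamycin, then 10 μM added for 24 h. Adherent and floating cells lysed in Hepes pH 7.4/Triton buffer. Equal protein on 12% SDS-PAGE and nitrocellulose, probed for beclin 1 and LC3, ECL detection. Normalized to β-actin, n = 3.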
A general note: Immunoblotting shows a protein as a band on a membrane.

In series [4] the test system is HT-1080. Put plainly: Induction of apoptosis in human HT1080 cells assessed as change in BCL2 expression at 10 uM after 6 to 24 hrs by Western blotting analysis. It is filed as functional, cell-based. In a few lines:
(§3)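 HT1080 cells treated with 10 μM for 6, 12, 18 and 24 h. Adherent and floating cells lysed 60 min at 4 °C in Hepes pH 7.4/1% Triton X-100 buffer with phosphatase and protease inhibitors. Equal protein run on 12% SDS-PAGE, transferred to nitrocellulose, probed with specific antibodies, HRP/ECL detection. Band density normalized to β-actin; n = 3.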

The test system of series [5] is PBMC. In words: Cytotoxicity against human PBMC at 10 to 20 uM after 24 to 48 hrs by MTT assay. It is filed as cell-based. In a few lines: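 PBMC from fresh blood of three healthy male donors. Blood diluted 1:3 in PBS, layered on Ficoll-Hypaque (1.077 g/mL), spun 900g 30 min. Band washed 400g 10 min, cells resuspended in complete RPMI-1640 in 96-well plates. Treated with 0, 10, 20, 40 or 80 μM for 24 and 48 h, then MTT. Means ± SD of three independent experiments.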

In series [6] the test system is HT-1080. In words: Induction of apoptosis in human HT1080 cells assessed as increase in procaspase-3 cleavage at 10 uM pretreated with 3MA for 1 hr prior to compound addition measured after 24 hrs by Western blotting analysis. Type of series: functional, cell-based. In a few lines:
(§4)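 HT1080 cells pretreated 1 h with 1 mM 3MA or 1 nM rapamycin, then co-incubated with 10 μM for 24 h. Adherent and floating cells lysed in Hepes pH 7.4/Triton buffer. 12% SDS-PAGE, nitrocellulose, antibodies against Fas, FADD, caspase-8, caspase-3, PARP and ICAD, ECL detection. Densities normalized to β-actin; n = 3.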

The subject of series [7] is HT-1080. In words: Induction of apoptosis in human HT1080 cells assessed as upregulation of FAS protein expression at 10 uM pretreated with 3MA for 1 hr prior to compound addition measured after 24 hrs by Western blotting analysis. It is filed as functional, cell-based. In a few lines: as §4
Series [8] concerns HCT-116. In words: Cytotoxicity against human HCT116 cells assessed as growth inhibition after 24 hrs by MTT assay. Type of series: functional, cell-based. In a few lines: as §1
Series [9] has as its system HeLa. In words: Cytotoxicity against human HeLa cells assessed as growth inhibition after 24 hrs by MTT assay. Type of series: functional, cell-based. A digest of the protocol: as §1
For series [10], the system named is HT-1080. In words: Induction of apoptosis in human HT1080 cells expressing beclin 1 siRNA assessed as increase in procaspase-3 cleavage at 10 uM after 24 hrs by Western blotting analysis relative to control. It is filed as functional, cell-based. In a few lines:
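Beclin 1 or nonspecific siRNA transfected into HT1080 cells (5 × 10^5 seeded a day earlier; transfection mixture for 7 h at 37 °C, then normal medium, 24 h before harvest). Cells then got 10 μM for 24 h. Adherent plus floating cells lysed in Hepes pH 7.4/Triton buffer at 4 °C for 60 min. Equal protein on 12% SDS-PAGE, nitrocellulose, ECL. Bands normalized to β-actin, n = 3.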

For series [11], the system named is HT-1080. Put plainly: Cytotoxicity against human HT1080 cells assessed as growth inhibition after 12 to 72 hrs by MTT assay. It is filed as functional, cell-based.
The test system of series [12] is HT-1080. Put plainly: Induction of autophagy in human HT1080 cells assessed as upregulation of beclin 1 at 10 uM pretreated with 3MA for 1 hr prior to compound addition measured after 24 hrs by Western blotting analysis. Type of series: functional, cell-based. A digest of the protocol:
as §2

Series [13] relates to HT-1080. Put plainly: Cytotoxicity against human HT1080 cells assessed as growth inhibition at 10 uM pretreated with rapamycin for 1 hr prior to compound addition measured after 24 hrs by MTT assay. It is filed as functional, cell-based. A digest of the protocol:
(§5)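 HT1080 seeded 0.8 × 10^4 cells/well. MTT 2 h at 37 °C, formazan in DMSO, A492 read. Inhibition % calculated against untreated and blank wells.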

For series [14], the system named is HT-1080. In words: Induction of apoptosis in human HT1080 cells assessed as upregulation of FADD protein expression at 10 uM pretreated with 3MA for 1 hr prior to compound addition measured after 24 hrs by Western blotting analysis. Type of series: functional, cell-based. In a few lines: as §4
In series [15] the test system is HT-1080. In words: Induction of autophagy in human HT1080 cells assessed as autophagic vacuole formation at 10 uM pretreated with 3MA for 1 hr prior to compound addition measured after 24 hrs by MDC staining-based FACS flow cytometric analysis. Type of series: functional, cell-based. A digest of the protocol: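 HT1080 cells seeded at 3 × 10^5 per flask and grown 24 h. Pretreated 1 h with 1 mM 3MA or 1 nM rapamycin, then 10 μM for 24 h. Collected cells stained with 0.05 mM MDC at 37 °C for 1 h. MDC-positive ratio measured by flow cytometry, n = 3, mean ± SD.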

In series [16] the test system is HT-1080. Put plainly: Induction of apoptosis in human HT1080 cells assessed as PARP cleavage at 10 uM after 6 to 24 hrs by Western blotting analysis. Type of series: functional, cell-based. In a few lines:
as §3

The subject of series [17] is HT-1080. In words: Induction of apoptosis in human HT1080 cells expressing beclin 1 siRNA assessed as increase in apoptotic ratio at 10 uM after 24 hrs by propidium iodide staining-based FACS flow cytometric analysis relative to control. It is filed as functional, cell-based. In a few lines: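 HT1080 cells transfected with beclin 1 or nonspecific siRNA (7 h at 37 °C, then 24 h in growth medium), then exposed to 10 μM for 24 h. Cells fixed in 70% ethanol at 4 °C for 18 h, washed, stained with PI 50 μg/mL plus RNase A 1 mg/mL. Apoptotic (sub-G1) fraction read by flow cytometry.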
On the technique in general: In flow cytometry, cells or beads pass a laser one at a time.

For series [18], the system named is HT-1080. In words: Induction of apoptosis in human HT1080 cells assessed as appearance of cleaved procaspase-9 at 10 uM after 6 to 24 hrs by Western blotting analysis. Type of series: functional, cell-based. A digest of the protocol:
as §3

For series [19], the system named is HT-1080. In words: Induction of apoptosis in human HT1080 cells assessed as change in cytosolic BID expression at 10 uM after 6 to 24 hrs by Western blotting analysis. It is filed as functional, cell-based. In a few lines: as §3
The test system of series [20] is HT-1080. In words: Cytotoxicity against human HT1080 cells assessed as growth inhibition at 10 uM pretreated with 3MA for 1 hr prior to compound addition measured after 24 hrs by MTT assay. It is filed as functional, cell-based. A digest of the protocol:
as §5

The source made the active and inactive calls. The calls are words filed in the database; no cut-off is given here.

In the case of `C=C1C(=O)O[C@@H]2C[C@@]1(C)[C@@H]1C(=O)[C@]3(O)O[C@]14[C@@]2(C)OC(=O)[C@@]4(O)CC[C@H]1[C@H]3[C@H](O)C=C2CC=CC(=O)[C@@]21C` [PHYSALIN A], the “growth inhibition (GI)” value in [1], in series [8], in series [9] and in [11] was “Dose-dependent effect” throughout. The Activity in series [2] is 26.7%; in series [5], “Non-toxic”. For the same compound, the result in [3], in series [6], in series [7], in [10], in series [14] and in series [16] was Active. Besides, the result in series [17] was Active. The outcome in series [4], in [12], in series [15], in series [18] and in series [19] was inactive. Besides, in series [13], the “growth inhibition (GI)” value is “inactive”. For the same compound, the “growth inhibition (GI)” value in [20] is “Active”.

These data come from ChEMBL document CHEMBL2380219, “Physalin A induces apoptotic cell death and protective autophagy in HT1080 human fibrosarcoma cells” (J Nat Prod, 2013).
